The target of one assay is HDAC4 (Homo sapiens, UniProt P56524). Briefly: HDAC enzyme activity assay. Particulars: for remaining activity at 50 µM: read-out: Residual HDAC4 activity at 50 μM. The assay is classed as biochemical. The method, boiled down:
(§1)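 HDAC4 and HDAC8 were in-house recombinant enzymes. Each was preincubated with inhibitor, either a single 50 μM screen or serial dilutions, for 60 min at 30 °C in Tris-HCl pH 8.0/KCl/Pluronic buffer. Substrate was 20 μM Boc-Lys(trifluoroacetyl)-AMC for 60 min at 30 °C, stopped with 1.7 μM SATFMK, and developed with trypsin. AMC fluorescence was read at 350/450 nm and reported as residual activity or as IC50 from a four-parameter logistic fit.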

Assay [1] concerns the target T1, HDAC8 (Homo sapiens, UniProt Q9BY41).
T1 sequence (Q9BY41 1-377): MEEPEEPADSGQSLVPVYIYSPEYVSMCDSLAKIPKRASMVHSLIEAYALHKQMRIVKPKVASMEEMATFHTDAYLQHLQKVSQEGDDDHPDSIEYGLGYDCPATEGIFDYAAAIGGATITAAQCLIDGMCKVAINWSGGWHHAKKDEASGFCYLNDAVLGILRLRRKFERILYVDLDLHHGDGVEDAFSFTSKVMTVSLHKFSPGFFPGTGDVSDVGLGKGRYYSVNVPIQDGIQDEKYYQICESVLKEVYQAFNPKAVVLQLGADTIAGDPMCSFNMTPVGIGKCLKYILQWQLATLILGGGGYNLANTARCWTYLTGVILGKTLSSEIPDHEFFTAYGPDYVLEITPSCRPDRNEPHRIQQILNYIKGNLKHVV
In words: HDAC enzyme activity assay. It is filed as biochemical. Particulars: for remaining activity at 50 µM: read-out: Residual HDAC8 activity at 50 μM. The method, boiled down:
as §1

Assay [2] concerns the target T1, HDAC8. Briefly: Thermal shift assay. The assay is classed as binding.
For another assay, the system named is CEM leukemia cells. Briefly: Differential Nuclear Staining. Particulars: CEM, DNS assay, 48 h, 100 μM. The assay is classed as cell-based, human. The method, boiled down: (§2)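 Cells were seeded at 10,000/well and exposed to test compound for 48 h at 1% (v/v) final DMSO. The first screen used a single concentration with controls in quadruplicate. Dose-response used 0.5–100 μM in triplicate. Controls: DMSO vehicle, hydrogen peroxide (positive), untreated (negative). Hoechst 33342 plus PI were added 2 h before automated imaging, and colocalised signal was scored as dead. […] Two-tailed t-test versus DMSO.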

The subject of another assay is K-562 leukemia cells. Briefly: Differential Nuclear Staining. It is filed as cell-based, human. The method, boiled down:
as §2

Another assay relates to KCL-22 leukemia cells. In words: Differential Nuclear Staining. It is filed as cell-based, human. Particulars: KCL22, DNS assay, 48 h, 100 μM. The method, boiled down: as §2

A word on the IC50: it is the concentration that inhibits the measured activity by half. Higher therefore signals weaker potency. A word on the CC50: it is the concentration at which the toxic effect on the cells reaches its halfway point.

Sequence of HDAC4 (P56524 648-1057 limits assumed): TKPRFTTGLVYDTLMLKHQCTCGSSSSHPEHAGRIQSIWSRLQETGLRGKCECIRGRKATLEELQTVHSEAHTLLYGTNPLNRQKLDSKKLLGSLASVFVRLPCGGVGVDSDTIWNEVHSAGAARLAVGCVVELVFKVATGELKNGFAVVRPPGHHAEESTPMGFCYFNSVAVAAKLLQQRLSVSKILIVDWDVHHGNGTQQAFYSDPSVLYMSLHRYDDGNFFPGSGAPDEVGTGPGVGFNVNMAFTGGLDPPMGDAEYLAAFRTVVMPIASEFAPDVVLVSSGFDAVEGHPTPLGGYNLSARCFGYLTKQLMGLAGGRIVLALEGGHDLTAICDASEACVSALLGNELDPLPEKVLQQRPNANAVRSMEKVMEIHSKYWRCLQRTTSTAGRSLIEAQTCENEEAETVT

Consider `O=C(CN1C(=O)SC(=Cc2ccccn2)C1=O)Nc1ccc(F)cc1F` [Compound P5, N-(2,4-difluorophenyl)-2-(2,4-dioxo-5-(pyridin-2-ylmethylene)thiazolidin-3-yl)acetamide], for which the IC50 is 50 µM at HDAC4 and more than 50 µM on HDAC8 [1]. The remaining activity at 50 µM at HDAC4 was determined as 59%; on HDAC8 [1], 80%. Also, the “Thermal shift (ΔT), stabilizing effect on HDAC8” value (“Thermal shift (ΔT)” for short) at HDAC8 [2] is “did not confer significant stability to the protein”.
`Cc1ccc(NC(=O)CN2C(=O)SC(=Cc3ccccn3)C2=O)cc1` [Compound P12, 2-(2,4-dioxo-5-(pyridin-2-ylmethylene)thiazolidin-3-yl)-N-(p-tolyl)acetamide]: the “cell death at 100 μM” value in the assay with CEM leukemia cells was determined as 38.67% cell death at 100 μM; in the assay with K-562 leukemia cells (K562, DNS assay, 48 h, 100 μM) it was 39.42% cell death at 100 μM; with KCL-22 leukemia cells, 24.81% cell death at 100 μM. Also, the remaining activity at 50 µM at HDAC4 worked out at 100%; on HDAC8 [1], 75%. Besides, the IC50 against HDAC8 [1] amounted to 47 ± 1.1 µM. Besides, the “Thermal shift (ΔT)” value on HDAC8 [2] is recorded as “did not confer significant stability to the protein”.
Consider `O=C(CN1C(=O)SC(=Cc2ccccn2)C1=O)Nc1cc(C(F)(F)F)ccc1Cl` [Compound P9, N-(2-chloro-5-(trifluoromethyl)phenyl)-2-(2,4-dioxo-5-(pyridin-2-ylmethylene)thiazolidin-3-yl)acetamide], for which the entries for the “cell death at 100 μM” value in the assay on CEM leukemia cells and in the assay on KCL-22 leukemia cells were 4.80% cell death at 100 μM and 6.54% cell death at 100 μM, respectively. For the same compound, half-maximal cytotoxicity in the assay on K-562 leukemia cells (Homo sapiens, K562, 48 h) (CC50) was put at 102 ± 2.45 µM. The remaining activity at 50 µM on HDAC4 stood at 100%; on HDAC8 [1] it was 38%. Also, the “Thermal shift (ΔT)” value on HDAC8 [2] was “did not confer significant stability to the protein”.
